High-throughput results deposited in PubChem BioAssay by several laboratories.
KCNQ1 act = potentiators or activators of human KCNQ1 potassium channel; P51787; CHO-K1 KCNQ1, thallium flux FluxOR fluorescence; hits give high values; B-score at 10 µM; hit rate 0.35% among 310,000;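 active = fluorescence ratio B-score, a plate-corrected score, at least three library SD, with initial intensity B-score within 5 SD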
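Material: CHO-K1 cells stably expressing KCNQ1. Medium: assay buffer for compound exposure, DMSO matched across wells. Reagent: K+/Tl+ depolarizing stimulus. Compound dosing: single-concentration screen. Times: 37 °C overnight plating, 90-min dark dye load, 20-min compound pretreatment. Technique: FluxOR Tl+ flux fluorescence.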
KCC2 mod = modulators of human KCC2 chloride dependent transport; hit rate 2.2% among 190,000; AID 1456; Q9H2X9; B-score of Tl+ flux slope (higher = more flux/activation; lower = inhibition) at 10 µM; KCC2 cells, thallium flux FluoZin-2 fluorescence;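 active = thallium flux slope and its plate-corrected score both differing from the plate sample mean at a set confidence after two filtering rounds, in either direction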;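 also: slope of fluorescence scaled to starting intensity during 10 to 20 s after thallium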
hERG protect = compounds protecting human hERG from proarrhythmic drug block. Q12809. CHO-hERG, FluxOR thallium flux, dofetilide IC70 present. activation (rescue from dofetilide block), less the hit threshold, % at 10 µM. hit rate 0.51% among 310,000;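 active = activation above the mean of controls blocked by dofetilide plus 5 SD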;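 also: thallium influx through hERG after potassium depolarization seen as dye fluorescence rise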
KCNK9 block = human KCNK9 channel inhibition | Q9NPC2 | HEK293 KCNK9, FluxOR thallium flux fluorescence; hits give low values | B-score at 10 µM | hit rate 1.2% among 310,000 | AID 488922;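 active = ratio B-score over 3 SD below the library mean, with starting fluorescence within 5 SD of its mean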;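 also: negative B-score means less thallium flux so channel inhibition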
Target sequence (Q9NPC2 whole entry, looked up): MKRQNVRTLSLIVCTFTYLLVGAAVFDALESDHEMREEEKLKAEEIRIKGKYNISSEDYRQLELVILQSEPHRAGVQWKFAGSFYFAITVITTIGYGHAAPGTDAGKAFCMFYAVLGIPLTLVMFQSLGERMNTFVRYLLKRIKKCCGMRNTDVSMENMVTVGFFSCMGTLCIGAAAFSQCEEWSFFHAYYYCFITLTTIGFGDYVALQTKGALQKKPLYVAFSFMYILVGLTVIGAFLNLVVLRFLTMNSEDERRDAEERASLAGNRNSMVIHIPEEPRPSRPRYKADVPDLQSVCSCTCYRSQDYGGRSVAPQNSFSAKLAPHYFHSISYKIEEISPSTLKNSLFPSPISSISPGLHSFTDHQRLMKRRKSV
KCNK3 inh = human KCNK3 channel inhibition, primary screen; B-score at 10 µM; hit rate 0.84% among 340,000; AID 602410; O14649; CHO-KCNK3 thallium flux, FluxOR fluorescence; hits give low values;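 active = B-score under library mean minus 4 SD, starting fluorescence ratio at most library mean plus 5 SD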;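 also: more negative B-score means stronger inhibition of thallium flux through KCNK3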
KCNQ1 inh = inhibitors of human KCNQ1 potassium channel; P51787; CHO-K1 KCNQ1, FluxOR thallium flux fluorescence; hits give high values; B-score at 10 µM; hit rate 1.3% among 310,000; AID 2642;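 active = compounds whose thallium flux B-score, printed positive for inhibition, exceeds three library SD while starting fluorescence stays within three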;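 also: channel opened by potassium depolarization with thallium stimulus after 20 min compound exposure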
Starred values were filed as active, the others as inactive; i = inactive; nt = not tested or not shown; ! = not active in a repeat. An excerpt weighted towards active compounds, which were near 4.1% of everything screened.

SMILES	KCNQ1 act	KCC2 mod	hERG protect	KCNK9 block	KCNK3 inh	KCNQ1 inh
O=C1OC(c2ccccc2)(c2ccc(O)cc2)c2ccccc21 (centres undefined)	nt	nt	nt	nt	i	nt
CC/C(=N/Nc1cccc(Cl)c1)c1cnnc(SC)n1	i	0.422	-3.6	i	i	i
CCCCCCCC(=O)Nc1ccc(C(=O)N/N=C/c2cccc([N+](=O)[O-])c2)cc1	i	nt	8.9*	i	i	i
COc1ccc(C2N=C(c3ccccc3)C(C)(C)N2O)cc1 (centres undefined)	i	0.0137	5.9*	i	i	i
CCCN(Cc1nnc(-c2ccccc2Cl)o1)C(=O)c1cccc(S(=O)(=O)N2CCOCC2)c1	i	nt	-9.5	i	i	i
Cc1occc1C(=O)N/N=C/C1=C(N2CCOCC2)C(=C/c2ccc(Cl)cc2Cl)/CC1	nt	nt	nt	nt	i	nt
O=C1Nc2ccccc2/C1=C/c1cccnc1	i	0.668	-13.6	i	i	i
CC1CC(C)(C)CC2(C1)NC(=O)N(CC(=O)Nc1cc(C(F)(F)F)ccc1N1CCCCC1)C2=O (centres undefined)	nt	nt	nt	nt	i	nt
O=C(Nc1ccccc1C(=O)O)c1cccc(NC(=O)c2ccc(Br)o2)c1	i	-3.25*	-20.1	i	i	i
CCCN1CCN(c2ncnc3scc(C4COc5ccccc5O4)c23)CC1 (centres undefined)	i	-1.07	-16.4	i	i	i
Cc1cc(N/N=C/c2cccc([N+](=O)[O-])c2)nc(-n2nc(C)cc2C)n1	i	0.178	-4.1	i	i	i
Cc1c(C(=O)Nc2ccccc2[N+](=O)[O-])csc1-c1ccccc1	i	-0.354	-16.4	-6.69*	i	i
COc1ccc(C(=O)Nc2cccc(S(=O)(=O)NC3=NCCC3)c2)cc1OC	nt	nt	nt	nt	i	nt
C=CCSc1nnc(NC(=O)Cn2cnc3c2c(=O)n(C)c(=O)n3C)s1	i	-0.00691	10.1*	i	i	i
CC1CCCC(NC(=O)CNC(=S)N(Cc2ccccc2)Cc2cccs2)C1C (centres undefined)	i	0.0376	-10.1	i	i	9*
Cc1ccc2c(c1)-c1ncc(C(=O)c3cc(Br)ccc3O)cc1CO2	i	0.948	-14.5	-8.89*	nt	8*
CCOC(=O)c1sc2ncnc(NCc3ccco3)c2c1C	37*	128*	16.4*	i	i	i
CCCOc1ccc(C(=O)NNC(=S)NC(=O)CC)cc1	i	6.92*	-22.3	i	i	i
COc1ccc(C2=NOC(Cn3nc(C(=O)NCC4CC4)cc3-c3ccccc3)C2)cc1 (centres undefined)	i	nt	-10.9	i	i	i
CC1=NN(c2nc(-c3ccc(C)cc3)cs2)C(=O)C1N=Nc1cccc(C)c1 (centres undefined)	i	2.64	-6.7	i	i	i
c1ccc(-c2nc(NCC3CCCO3)c3ccccc3n2)nc1 (centres undefined)	i	0.786	-14.6	i	i	i
COc1ccc(-c2nn(-c3ccccc3)cc2/C=C/C(=O)N2CCN(c3ccccn3)CC2)cc1	i	-1.61	-32.5	i	i	6*
COc1ccccc1N1CCN(C(=O)CSc2nc3ccccc3[nH]2)CC1	i	nt	-11.1	i	i	i
O=C(Nc1cccc(Cl)c1)Nc1ccccc1-n1ccnc1	i	nt	-9.3	i	i	i
COC(=O)c1ccccc1NC(=O)CN1CCN(c2ccccn2)CC1	i	-1.18	-2.6	i	i	i
SMILES	KCNQ1 act	KCC2 mod	hERG protect	KCNK9 block	KCNK3 inh	KCNQ1 inh
S=C(NCc1ccco1)Nc1cccc(Cl)c1	i	nt	-7.4	i	i	i
COc1ccc(CCNC(=O)c2cc3ccccc3oc2=O)cc1	i	nt	7.8*	i	i	i
CC(Oc1ccccc1)c1ccnn1S(=O)(=O)c1ccccc1 (centres undefined)	i	-0.233	-5.3	i	i	i
CC(C)(C)C(=O)NC(=S)NNC(=O)c1ccc(-c2ccccc2)cc1	66*	86.6*	6.3*	i	i	i
O=C(CCl)N1CCN(S(=O)(=O)Cc2ccccc2)CC1	nt	nt	nt	nt	i	nt
COc1cc([N+](=O)[O-])cc(/C=N/NC(=O)C(C)Nc2cccc3ccccc23)c1O (centres undefined)	i	-1.45	-5.4	i	i	i
O=C(C=P(c1ccccc1)(c1ccccc1)c1ccccc1)c1ccccc1-c1ccccc1C(=O)C=P(c1ccccc1)(c1ccccc1)c1ccccc1	nt	nt	nt	nt	i	nt
Cc1nn(-c2ccc(Cl)cc2)c2sc(C(=O)c3c(N)n(C)c(=O)n(C)c3=O)cc12	i	-2.51	24.1*	i	i	i
COc1ccc(S(=O)(=O)Nc2cc3c4c(c2)CCN4C(=O)CC3)cc1C	i	nt	-14.8	i	i	i
COc1ccc(C(=O)CC(=O)C(=O)Nc2cc(OC)ccc2OC)cc1	i	nt	-2.7	i	i	i
CC(C)(C)c1ccc(C(=O)NC(=S)NNC(=O)COc2ccccc2)cc1	30*	nt	-4.8	i	i	i
CC(C)(C)OC(=O)N(CCc1ccccc1)Cc1ccccc1OCc1ccc(NC(=O)C2CCCC2)cc1	nt	nt	nt	nt	i	nt
CCN(CC)C(=O)c1oc2ccc(S(=O)(=O)N3CCCCCC3)cc2c1C	i	-0.967	-2.2	i	i	i
COc1cc(/C=C2/C(=O)N(c3cccc(Br)c3)N=C2C)cc(OC)c1O	i	nt	-7.8	i	i	8*
Cc1ccc(C(=O)/C=C/c2cc(C#N)n(C)c2C)cc1	i	nt	-13.3	i	i	i
C#CCNC(=O)C1=C[C@H](c2ccc3c(c2)OCO3)[C@@H](CCCO)[C@H](OCC)O1	i	-0.195	-12.0	i	i	i
Cc1ccccc1NC(=O)CCN1CCN(Cc2ccccc2)CC1	i	-0.464	-7.6	i	i	i
COCc1cc(N2CCOCC2)nc(-c2ccccc2)n1	i	0.957	-4.2	i	i	i
O=C(CCN1CCOCC1)Nc1ccccc1	i	1.29	5.1*	i	i	i
CCC(C)[C@H](NC(=O)c1cc2cc(Cl)ccc2n1C)C(=O)N1CCC[C@H]1C(=O)O (some centres undefined)	i	nt	-6.3	i	i	i
CCC(C)Nc1nc(N)c([N+](=O)[O-])c(Nc2ccccc2OC)n1 (centres undefined)	i	0.4	-4.9	-7.93*	i	i
Cc1cc(C)n(CCC(=O)N/N=C/c2ccc(Cl)c([N+](=O)[O-])c2)n1	i	-0.128	-12.1	i	i	7*
Cc1cc(/C(N)=N/OC(=O)c2cccc(Cl)c2)no1	i	-0.0203	-7.1	i	i	i
Fc1ccc(C2CC(c3ccco3)=NN2c2ccccc2)cc1 (centres undefined)	i	nt	-16.6	-7.91*	i	7*
S=C1NCCc2ccc(Cl)cc2C1c1ccccc1 (centres undefined)	nt	-0.177	nt	nt	-10*	nt
Cc1cc2nccc(-c3ccc(Cl)cc3Cl)n2n1	i	nt	3.7	i	i	i
COc1ccccc1C(=O)NC(=O)COC(=O)c1cccc(C)c1O	i	nt	-14.9	i	i	i
Cc1nnc(SCC(=O)Nc2cccc(S(=O)(=O)N(C)c3ccccc3)c2)s1	i	-0.636	-13.7	i	i	6*
